ANO1 block: mouse TMEM16A channel inhibition, primary screen; Q8BHY3; HEK293 TMEM16A/YFP iodide influx fluorescence, ionomycin; normalized B-score (activity score, 25-100; higher = stronger inhibition) at 10 µM; 310,000 tested, 1.2% active;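 active = ratio plate-corrected score three or more library SD toward inhibition, starting fluorescence score within five deviations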;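 note: score derived from kinetic fluorescence span divided by baseline fluorescence per well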
Target sequence (Q8BHY3 whole entry, looked up): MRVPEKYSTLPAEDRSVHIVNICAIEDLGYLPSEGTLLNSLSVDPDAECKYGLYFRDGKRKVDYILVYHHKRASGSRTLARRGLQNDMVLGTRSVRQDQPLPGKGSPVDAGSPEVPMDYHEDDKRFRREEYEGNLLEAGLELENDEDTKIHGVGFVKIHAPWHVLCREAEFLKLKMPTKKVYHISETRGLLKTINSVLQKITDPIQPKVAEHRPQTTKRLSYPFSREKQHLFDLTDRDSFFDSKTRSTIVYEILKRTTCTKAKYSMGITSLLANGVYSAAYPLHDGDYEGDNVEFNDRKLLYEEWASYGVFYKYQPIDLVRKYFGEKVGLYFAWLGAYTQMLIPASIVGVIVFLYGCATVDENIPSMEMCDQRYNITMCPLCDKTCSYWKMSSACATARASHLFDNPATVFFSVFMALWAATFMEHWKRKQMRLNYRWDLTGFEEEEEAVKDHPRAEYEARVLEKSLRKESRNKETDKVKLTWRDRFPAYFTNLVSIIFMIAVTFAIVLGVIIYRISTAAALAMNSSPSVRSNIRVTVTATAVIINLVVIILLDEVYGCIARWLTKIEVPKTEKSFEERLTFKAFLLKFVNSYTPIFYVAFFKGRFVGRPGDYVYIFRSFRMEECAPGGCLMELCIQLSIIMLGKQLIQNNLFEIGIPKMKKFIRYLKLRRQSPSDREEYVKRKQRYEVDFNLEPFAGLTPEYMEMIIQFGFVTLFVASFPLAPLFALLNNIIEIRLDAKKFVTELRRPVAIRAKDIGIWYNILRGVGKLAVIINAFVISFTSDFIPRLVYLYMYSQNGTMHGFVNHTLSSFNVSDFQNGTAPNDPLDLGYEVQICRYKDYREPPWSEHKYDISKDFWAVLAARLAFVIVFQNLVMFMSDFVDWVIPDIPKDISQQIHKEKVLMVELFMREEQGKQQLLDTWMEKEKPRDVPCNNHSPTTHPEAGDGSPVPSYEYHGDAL
CHOP UPR activ: activators of apoptotic arm of unfolded protein response (CHOP) | CHO-CHOP luciferase reporter, UPR activation, luminescence; percent of tunicamycin response over DMSO baseline | activation, % at 10 µM | 330,000 tested, 0.34% active;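 active = at 10 µM dose, activation of 40% or more, normalized to positive control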
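Test system: CHO-CHOP cells, stable luciferase reporter of PERK-eIF2a-CHOP signalling | Quantity: 500 CHO-CHOP cells per well | Buffer or medium: F12 plus 10% serum | Compound dosing: 10 µM single point, 0.5% DMSO | Schedule: 6 h compound treatment, 37 °C | Signal: Luciferase luminescence | Control set: Tunicamycin high control, DMSO low control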
CHOP inhibitor: CHOP inhibition in unfolded protein response; CHO-K1 CHOP-promoter luciferase, tunicamycin-induced, 15-18 h; inhibition, % at 10 µM; 220,000 tested, 3.8% active; AID 2732;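 active = compounds that reduced the stress-induced luciferase reporter signal by more than about 70% of percent inhibition, limit read from the data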
Lipid droplet: hepatic lipid droplet formation modulation; AML12 mouse hepatocytes, oleate lipid droplets, BODIPY imaging; inhibition, % at 6.5 µM; 240,000 tested, 0.4% active;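 active = lipid droplet intensity inhibited by at least 50%, with more than 500 cells counted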
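Material – AML12 mouse liver cells · Also added – oleate loading, 100 µM · Compound dosing – 6.5 µM single-point dosing · Times – overnight treatment with compound plus oleate · Measured by – fluorescence imaging, 20x objective, two fields per well · Read-out – percent inhibition of filter-corrected integrated lipid droplet intensity per well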
UPR XBP1 act: adaptive UPR (XBP1) activation; CHO-XBP1 luciferase reporter, IRE1-XBP1 UPR activation, luminescence; percent of tunicamycin response, DMSO as zero; activation, % at 20 µM; 330,000 tested, 0.33% active; AID 463104;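 active = versus positive control, 20 µM dose yields 30% or more activation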
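Material: CHO cell line with stable XBP1 luciferase reporter; buffer or medium: F12 medium containing 10% fetal bovine serum; compound: single point, 20 µM final compound, 1% DMSO; incubation: 6 h treatment, 37 °C; measured by: glow luminescence from Steady-Glo reagent; evaluation: activation, % of tunicamycin; control set: tunicamycin high, DMSO low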
TMEM16A act: activators or potentiators of mouse TMEM16A chloride channel; B-score at 10 µM; 340,000 tested, 0.3% active; HEK293 TMEM16A/YFP-H148Q/I152L, iodide quench fluorescence; hits give low values; Q8BHY3;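 active = fluorescence-ratio B-score plate-corrected deviation score at least 3 library SD below zero, with starting fluorescence score within 5 deviations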;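 note: channel opened by trigger with iodide after compound preincubation; score built on the fluorescence ratio of max minus min over baseline; more negative score means more quench and so TMEM16A activation or potentiation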
Large screens that a line does not name were inactive. Rows were chosen to be rich in hits. Some 4.2% of all compounds tested hit in one or more screens of this group.

CCN(CCNCC(O)COCc1ccc(Cl)cc1)c1cccc(C)c1 (stereo not given)	CHOP inhibitor 83.4
COc1cccc(CNC(=O)c2cc(S(=O)(=O)N3CCOCC3)cn2C)c1	none (no result: CHOP inhibitor)
CC(C)Cc1n[nH]c(=O)[nH]1	CHOP inhibitor 83
S=C(Nc1ccccc1)N1CCCCCCC1	TMEM16A act -4.6
COc1cc(CN2CCNC(=O)C2CC(=O)NC2CCCC2)cc(OC)c1 (stereo not given)	none (no result: CHOP inhibitor)
COc1cc(C(=O)N[C@H](C(=O)NC(C)C23CC4CC(CC(C4)C2)C3)C(C)C)cc(OC)c1OC (stereo not given in full)	ANO1 block 100, CHOP inhibitor 75
Cc1cccc(CS(=O)(=O)c2ncc(Cl)c(C(=O)NCc3ccccc3)n2)c1	CHOP UPR activ 84 (no result: CHOP inhibitor)
Cc1cccc(N2CCN(CC(=O)Nc3ccc(-n4cnnn4)cc3)CC2)c1C	CHOP inhibitor 94 (no result: Lipid droplet)
COC(=O)Sc1nnc(-c2ccc(Br)cc2)o1	CHOP inhibitor 90.8 (no result: Lipid droplet, TMEM16A act)
CCCCCc1ccc(OCCCC[n+]2cccc(C)c2)c(CCCCC)c1	ANO1 block 100, CHOP inhibitor 89
CC1CCCN(S(=O)(=O)c2ccc3oc(=O)ccc3c2)C1 (stereo not given)	none (no result: CHOP inhibitor)
CCc1ccc(OCc2nnc(NC(=O)c3cccs3)s2)cc1	CHOP inhibitor 72 (no result: Lipid droplet)
CNc1cc(CSc2ccc(Cl)cc2)nc(C)n1	none
Cc1ccc(-c2nnn(CC(=O)N3CCCc4ccccc43)n2)cc1	CHOP inhibitor 84 (no result: Lipid droplet)
COc1ccc(CN(C)C(=O)c2ccc(OCC(=O)Nc3cccc(C(F)(F)F)c3)c(OC)c2)c(OC)c1	ANO1 block 100 (no result: CHOP inhibitor, Lipid droplet)
CN(CC(=O)Nc1ccccc1C(F)(F)F)C(=O)CN1C(=O)C2CCCCC2C1=O (stereo not given)	none (no result: CHOP inhibitor, Lipid droplet)
O=C(Nc1cccc(Cl)c1)Nc1ccc(Br)cc1F	CHOP inhibitor 91
COc1cccc(NC(=O)C(=O)N/N=C/c2cc(C)n(-c3ccc(Cl)c(Cl)c3)c2C)c1	CHOP inhibitor 78 (no result: Lipid droplet)
COc1ccc(C2=NS(=O)(=O)N(C)C(C(=O)Nc3ccc(C(C)=O)cc3)=C2)cc1OC	ANO1 block 25 (no result: CHOP inhibitor)
COc1ccc(Cl)cc1NC(=O)CSc1nnc(C2CC2)n1N	none (no result: ANO1 block, CHOP inhibitor, Lipid droplet)
CC1(C#N)c2ccccc2C(Br)=CN1C(=O)c1ccccc1 (stereo not given)	none (no result: CHOP inhibitor, Lipid droplet)
CC(C)CC(C(=O)NC1CCCC1)N(Cc1ccc2c(c1)OCO2)C(=O)c1snc(C(N)=O)c1N (stereo not given)	CHOP inhibitor 81
COC(=O)c1cc(COc2ccc3oc(C)c(C(=O)OC(C)C)c3c2)c(C)o1	none
O=C(C1=C(O)C(=O)N(CC2CCCO2)C1c1ccc(Cl)cc1Cl)c1ccco1 (stereo not given)	none (no result: CHOP inhibitor)
Cc1occc1C(=O)Nc1nnc(-c2cccs2)s1	CHOP inhibitor 81
CN(C)c1ccc(/C=C/c2cccc[n+]2[O-])cc1	none
CCC(C)(C)n1nnnc1C(c1cc2ccc(C)cc2[nH]c1=O)N(Cc1cccnc1)Cc1ccco1 (stereo not given)	Lipid droplet 62
O=C(N/N=C\c1ccc(F)cc1)c1cc(OCC(F)(F)F)ccc1OCC(F)(F)F	none (no result: Lipid droplet)
Cc1ccc(S(=O)(=O)CCC(=O)OCc2cc(=O)oc3cc(C)ccc23)cc1	none (no result: ANO1 block, CHOP inhibitor, Lipid droplet)
COc1ccc(NC(=O)CSc2ncccn2)cc1S(=O)(=O)N1CCCCC1	none (no result: ANO1 block, CHOP inhibitor, Lipid droplet)
O=C(COc1ccc2c(c1)CCC2)N1CCN(c2cccc(C(F)(F)F)c2)CC1	CHOP inhibitor 86
CCS(=O)(=O)Nc1ccc(-c2cc(-c3ccccc3)c3cc(C)ccc3n2)cc1	CHOP inhibitor 87 (no result: CHOP UPR activ, UPR XBP1 act)
CCN1CCN(C(=O)c2ccc(COc3ccc(Cl)cc3)o2)CC1	none (no result: Lipid droplet)
FC(F)(F)c1cc(-c2ccco2)nc(NCc2cccs2)n1	none (no result: Lipid droplet)
COc1ccc(/C=C/C(=O)Nc2nnc(C(C)C)s2)cc1OC	none
Cc1ccc2sc(N(CCCN(C)C)C(=O)CCS(=O)(=O)c3ccccc3)nc2c1C	none (no result: CHOP inhibitor)
Cn1cc(S(=O)(=O)NC[C@H]2O[C@@H](n3cnc4c(N)ncnc43)[C@H](O)[C@@H]2O)cn1	none (no result: ANO1 block, CHOP inhibitor, Lipid droplet, TMEM16A act)
Cc1cccc(NC(=O)COc2cccc3c2CCN(Cc2ccccc2)C3=O)c1C	TMEM16A act -6.5
O=C(NCCC1=CCCCC1)C(=O)NCC(c1ccco1)N1CCN(c2ccccc2)CC1 (stereo not given)	CHOP inhibitor 94
CCn1c(SCC(=O)NC2CCCCC2)nnc1-c1ccccc1F	none (no result: CHOP inhibitor)
COc1ccccc1NC(=O)Nc1nnc(-c2ccco2)s1	none (no result: Lipid droplet, TMEM16A act)
CCCN(CCC)c1nc(-c2ccccn2)nc2ccccc12	CHOP UPR activ 69 (no result: CHOP inhibitor)
O=C(Nc1nncs1)C1COc2ccccc2O1 (stereo not given)	none
O=C(N/N=C/c1ccc(-c2cccc(C(F)(F)F)c2)o1)c1ccccc1O	CHOP inhibitor 90
O=C(COC(=O)C1=NN(c2ccccc2)C(=O)CC1)Nc1nc(-c2ccc(F)cc2)cs1	none (no result: ANO1 block, CHOP inhibitor, Lipid droplet)
CC(C)CCn1c(Oc2ccc(Cl)cc2)nc2c1c(=O)n(C)c(=O)n2C	CHOP inhibitor 76
O=C(NCCc1c[nH]c2ccccc12)C1CCC(=O)N(CCc2cccc(F)c2)C1 (stereo not given)	none (no result: CHOP inhibitor)
Cn1c(=O)c([N+](=O)[O-])c(-n2cnc3ccccc32)c2ccccc21	CHOP inhibitor 74
C=CCN1C(=O)c2ccc(C(=O)N3CCN(S(=O)(=O)c4cccc(Cl)c4)CC3)cc2C1=O	none (no result: CHOP inhibitor)
O=c1/c(=C/c2ccccn2)sc2n1CN(c1ccccc1)CN=2	none (no result: Lipid droplet)
Cc1cc(/C=N/NC(=O)Cn2c3ccccc3c(=O)c3ccccc32)c(C)n1-c1ccc(Cl)cc1	none (no result: ANO1 block, CHOP UPR activ, UPR XBP1 act)
CCCC1(c2ccccc2)NC(=O)N(CC(=O)Nc2cc(C)on2)C1=O (stereo not given)	none
CCOc1ccc(NC(=O)NCC2CCN(c3ccc(OC)cc3)C2)cc1 (stereo not given)	CHOP inhibitor 76.3
COc1ccc(CCC(=O)OCC(=O)Nc2sccc2C(N)=O)cc1	TMEM16A act -5.3 (no result: ANO1 block, CHOP inhibitor, Lipid droplet)
COc1cc(/C=N/N=C2\CC3CCC2(C)C3(C)C)ccc1O (stereo not given)	CHOP inhibitor 77
CCc1ccc(CCC(=O)Nc2sc(C)c(C)c2C(=O)OC)o1	CHOP inhibitor 83
CC(=O)N1CC(C)Oc2ccc(S(=O)(=O)NC(CC(=O)O)c3cc(C)ccc3C)cc21 (stereo not given)	none (no result: CHOP inhibitor)

Compound activity deposited in PubChem BioAssay by several laboratories.
